Legend:
Type in all cases: functional
Klebsiella pneumoniae [1] = assay: Antibacterial activity against Klebsiella pneumoniae D 11750/08 after 48 hrs by microdilution broth method; details: D 11750/08, 48 h
Outline: (§1)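 Mueller-Hinton broth microdilution (modified M07-A07), pH 7.4 (±0.2). Compounds dissolved in DMSO, tested at final 500 to 0.49 µmol/L. Inoculum in sterile water matched to 0.5 McFarland. Incubated in the dark, humid atmosphere, 35 °C, read at 24 and 48 h visually and at 540 nm. MIC taken as ≥95% growth reduction (IC95) versus control.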

Pichia kudriavzevii [2] = assay: Antifungal activity against Candida krusei E28 after 24 hrs by microdilution broth method; details: E28, 24 h
Outline: (§2)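 CLSI M27-A3 broth microdilution in RPMI 1640 with glutamine, buffered to pH 7.0 with MOPS; DMSO diluent. Yeast inoculum 5 × 10^3 ± 0.2 CFU/mL. Moulds grown on Sabouraud agar 3–10 days before spore harvest, final inoculum 0.5-5 × 10^4 CFU/mL, checked in a Bürker chamber. Incubated dark, humid, 35 °C, read at 24 and 48 h visually and at 540 nm. MIC taken as ≥80% (yeasts) or ≥50% (filamentous) growth reduction versus control.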

Mycobacterium kansasii [3] = assay: Antimycobacterial activity against Mycobacterium kansasii 6509/96 after 21 days; details: 6509/96, 504 h
Outline: (§3)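 Šula's semisynthetic medium micromethod at 37 °C, read after 7, 14 and 21 days. The 1.0 McFarland suspension was diluted 10^-4. MIC determined. 6509/96 is a clinical isolate.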

Pseudomonas aeruginosa [4] = assay: Antibacterial activity against Pseudomonas aeruginosa CCM 1961 after 48 hrs by microdilution broth method; details: CCM 1961, 48 h; outline: as §1
Mycobacterium avium [5] = assay: Antimycobacterial activity against Mycobacterium avium 330/80 after 21 days; details: 330/80, 504 h
Pseudomonas aeruginosa [6] = assay: Antibacterial activity against Pseudomonas aeruginosa CCM 1961 after 24 hrs by microdilution broth method; details: CCM 1961, 24 h; outline: as §1
[7] = test system: Trichophyton mentagrophytes; assay: Antifungal activity against Trichophyton mentagrophytes 445 after 48 hrs by microdilution broth method; details: Trichophyton mentagrophytes, 445, 48 h
Aspergillus fumigatus [8] = assay: Antifungal activity against Aspergillus fumigatus 231 after 24 hrs by microdilution broth method; details: Aspergillus fumigatus, 231, 24 h; outline: as §2
[9] = test system: Staphylococcus epidermidis; assay: Antibacterial activity against Staphylococcus epidermidis H 6966/08 after 48 hrs by microdilution broth method; details: H 6966/08, 48 h; outline: as §1
Enterococcus sp. [10] = assay: Antibacterial activity against Enterococcus sp. J 14365/08 after 48 hrs by microdilution broth method; details: J 14365/08, 48 h; outline: as §1
Trichosporon asahii [11] = assay: Antifungal activity against Trichosporon asahii 1188 after 48 hrs by microdilution broth method; details: Trichosporon asahii, 1188, 48 h; outline: as §2
Escherichia coli [12] = assay: Antibacterial activity against Escherichia coli CCM4517 after 48 hrs by microdilution broth method; details: CCM4517, 48 h; outline: as §1
Candida tropicalis [13] = assay: Antifungal activity against Candida tropicalis 156 after 24 hrs by microdilution broth method; details: Candida tropicalis, 156, 24 h; outline: as §2
Mycobacterium kansasii [14] = assay: Antimycobacterial activity against Mycobacterium kansasii 6509/96 after 14 days; details: 6509/96, 336 h; outline: as §3
Mycobacterium avium [15] = assay: Antimycobacterial activity against Mycobacterium avium 330/80 after 14 days; details: 330/80, 336 h
Staphylococcus aureus [16] = assay: Antibacterial activity against Staphylococcus aureus CCM 4516/08 after 24 hrs by microdilution broth method; details: CCM 4516/08, 24 h
[17] = test system: Trichophyton mentagrophytes; assay: Antifungal activity against Trichophyton mentagrophytes 445 after 24 hrs by microdilution broth method; details: Trichophyton mentagrophytes, 445, 24 h
Aspergillus fumigatus [18] = assay: Antifungal activity against Aspergillus fumigatus 231 after 48 hrs by microdilution broth method; details: Aspergillus fumigatus, 231, 48 h; outline: as §2
Mycobacterium kansasii [19] = assay: Antimycobacterial activity against Mycobacterium kansasii 235/80 after 14 days; details: 235/80, 336 h; outline: as §3
Candida albicans [20] = assay: Antifungal activity against Candida albicans ATCC 44859 after 24 hrs by microdilution broth method; details: ATCC 44859, 24 h; outline: as §2
Trichosporon asahii [21] = assay: Antifungal activity against Trichosporon asahii 1188 after 24 hrs by microdilution broth method; details: Trichosporon asahii, 1188, 24 h; outline: as §2
Lichtheimia corymbifera [22] = assay: Antifungal activity against Absidia corymbifera 272 after 24 hrs by microdilution broth method; details: Lichtheimia corymbifera, 272, 24 h; outline: as §2
Klebsiella pneumoniae [23] = assay: Antibacterial activity against ESBL-positive Klebsiella pneumoniae J 14368/08 after 48 hrs by microdilution broth method; details: J 14368/08, 48 h; outline: as §1
Staphylococcus aureus [24] = assay: Antibacterial activity against methicillin-resistant Staphylococcus aureus H 5996/08 after 48 hrs by microdilution broth method; details: H 5996/08, 48 h
[25] = test system: Staphylococcus epidermidis; assay: Antibacterial activity against Staphylococcus epidermidis H 6966/08 after 24 hrs by microdilution broth method; details: H 6966/08, 24 h; outline: as §1
Mycobacterium kansasii [26] = assay: Antimycobacterial activity against Mycobacterium kansasii 6509/96 after 7 days; details: 6509/96, 168 h; outline: as §3
Enterococcus sp. [27] = assay: Antibacterial activity against Enterococcus sp. J 14365/08 after 24 hrs by microdilution broth method; details: J 14365/08, 24 h; outline: as §1
Staphylococcus aureus [28] = assay: Antibacterial activity against methicillin-resistant Staphylococcus aureus H 5996/08 after 24 hrs by microdilution broth method; details: H 5996/08, 24 h
Nakaseomyces glabratus [29] = assay: Antifungal activity against Candida glabrata 20/I after 24 hrs by microdilution broth method; outline: as §2
Nakaseomyces glabratus [30] = assay: Antifungal activity against Candida glabrata 20/I after 48 hrs by microdilution broth method; outline: as §2
Candida tropicalis [31] = assay: Antifungal activity against Candida tropicalis 156 after 48 hrs by microdilution broth method; details: Candida tropicalis, 156, 48 h; outline: as §2
[32] = test system: Mycobacterium tuberculosis; assay: Antimycobacterial activity against Mycobacterium tuberculosis H37Rv 331/88 after 14 days; details: H37Rv 331/88, 336 h
[33] = test system: Mycobacterium tuberculosis; assay: Antimycobacterial activity against Mycobacterium tuberculosis H37Rv 331/88 after 21 days; details: H37Rv 331/88, 504 h
Klebsiella pneumoniae [34] = assay: Antibacterial activity against ESBL-positive Klebsiella pneumoniae J 14368/08 after 24 hrs by microdilution broth method; details: J 14368/08, 24 h; outline: as §1
Candida albicans [35] = assay: Antifungal activity against Candida albicans ATCC 44859 after 48 hrs by microdilution broth method; details: ATCC 44859, 48 h; outline: as §2
Lichtheimia corymbifera [36] = assay: Antifungal activity against Absidia corymbifera 272 after 48 hrs by microdilution broth method; details: Lichtheimia corymbifera, 272, 48 h; outline: as §2
Pichia kudriavzevii [37] = assay: Antifungal activity against Candida krusei E28 after 48 hrs by microdilution broth method; details: E28, 48 h; outline: as §2
Klebsiella pneumoniae [38] = assay: Antibacterial activity against Klebsiella pneumoniae D 11750/08 after 24 hrs by microdilution broth method; details: D 11750/08, 24 h; outline: as §1
Mycobacterium kansasii [39] = assay: Antimycobacterial activity against Mycobacterium kansasii 235/80 after 7 days; details: 235/80, 168 h; outline: as §3
Mycobacterium kansasii [40] = assay: Antimycobacterial activity against Mycobacterium kansasii 235/80 after 21 days; details: 235/80, 504 h; outline: as §3
Staphylococcus aureus [41] = assay: Antibacterial activity against Staphylococcus aureus CCM 4516/08 after 48 hrs by microdilution broth method; details: CCM 4516/08, 48 h
Escherichia coli [42] = assay: Antibacterial activity against Escherichia coli CCM4517 after 24 hrs by microdilution broth method; details: CCM4517, 24 h; outline: as §1

Measured: MIC

O=C(Nc1cccc(Cl)c1)c1cc([N+](=O)[O-])ccc1O
16 µM: [32] | [33] | Mycobacterium kansasii [39]
62.5 µM: Mycobacterium kansasii [3] | [9] | Mycobacterium kansasii [14] | Staphylococcus aureus [24] | [25] | Staphylococcus aureus [28] | Mycobacterium kansasii [40] | Staphylococcus aureus [41]
31.2 µM: Staphylococcus aureus [16]
32 µM: Mycobacterium kansasii [19] | Mycobacterium kansasii [26]
500 µM: Pichia kudriavzevii [2] | Aspergillus fumigatus [8] | Aspergillus fumigatus [18] | Enterococcus sp. [27]
125 µM: Mycobacterium avium [5] | Mycobacterium avium [15]
250 µM: [7] | [17]
> 500 µM: all other assays above

O=C(Nc1cccc(I)c1)c1cc([N+](=O)[O-])ccc1O
250 µM: Aspergillus fumigatus [8] | Aspergillus fumigatus [18] | Trichosporon asahii [21] | Enterococcus sp. [27]
125 µM: Mycobacterium avium [5] | [7] | Mycobacterium avium [15] | [17]
500 µM: Pichia kudriavzevii [2] | Trichosporon asahii [11] | Candida tropicalis [13] | Candida albicans [20] | Lichtheimia corymbifera [22] | Nakaseomyces glabratus [29] | Nakaseomyces glabratus [30] | Candida tropicalis [31] | Pichia kudriavzevii [37]
62.5 µM: Mycobacterium kansasii [3] | Mycobacterium kansasii [14] | Mycobacterium kansasii [40]
16 µM: [32] | [33] | Mycobacterium kansasii [39]
31.2 µM: [9] | Staphylococcus aureus [16] | Staphylococcus aureus [24] | [25] | Staphylococcus aureus [28] | Staphylococcus aureus [41]
32 µM: Mycobacterium kansasii [19] | Mycobacterium kansasii [26]
> 500 µM: all other assays above

Reference: ChEMBL document CHEMBL3627671, “Novel derivatives of nitro-substituted salicylic acids: Synthesis, antimicrobial activity and cytotoxicity” (Bioorg Med Chem, 2015)
